Measured values as given in ChEMBL document CHEMBL4513216, “Probing the Open Global Health Chemical Diversity Library for Multistage-Active Starting Points for Next-Generation Antimalarials” (ACS Infect Dis, 2020).

assay: Toxicity liver stage against HepG2, at 10uM; type: cell-based; design: test concentration 10 uM, cell line HepG2-A16-CD81EGFP; settings: human, HepG2-A16-CD81EGFP cells; read-out: INHIBITION
Summary of the method: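 Uninfected HepG2-A16-CD81EGFP cells, 3 × 10^3 per well, 1536-well, plated on prespotted compound at 10 μM final, parasite-free screening media added to match infected plates; puromycin 10 μM positive, DMSO 0.5% negative; run in parallel with 48 h PbLuc assay at 37 °C, 5% CO2; viability by CellTiter-Glo luminescence, normalized to controls.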

SMILES	cytotoxicity at 10 µM [%]
COc1ccc(NC(=O)c2nc3ccccc3n(C)c2=O)cc1OC	-7.36
CC(C)(C)OC(=O)N1CCN(C(=O)c2cnn3c2OCCC3)CC1	-2
CCC(=O)N1CCN(c2cc(N(C)C)cnn2)CC1	2
COc1ccc(CN2C[C@@H]3CN(S(=O)(=O)C4CC4)C[C@@H]3C2=O)cc1	-4.01
COCCN1C(=O)CCC12CCCN(C(=O)CC1CC1)CC2 (stereo unspecified)	0.346
O=C(NC1CC1)c1nc2c(s1)CCCN2c1ccccc1	-157
COc1nn(C)c2c1CCCN(C(=O)c1ccsc1)C2	-0.414
C[C@@H]1C[C@@H]2CCN(C(=O)c3ccncn3)C[C@H]2O1	-1.55
CCCNS(=O)(=O)c1cnccc1N1CCN(C(C)C)CC1	-1.32
CC(=O)c1c(C)nn(S(=O)(=O)c2ccc(C)cc2)c1C	-1.61
O=C(Cn1nc(-c2cccs2)ccc1=O)N1CCCCCC1	-2.7
COC(=O)c1ccn(COc2ccccc2Cl)n1	8.99
CCN1CCN(C(=O)c2cc(-c3cccs3)cs2)CC1	2.93
CC(=O)N1CCC(c2nccnc2C)CC1	-2.82
O=C(Cc1cccs1)N1CCOC(c2cccc(O)c2)C1 (stereo unspecified)	0.631
O=C(COCC1CC1)Nc1cc(S(=O)(=O)NC2CC2)ccc1F	-7.63
CCOC1CCN(C(=O)c2ccc(-c3cccc(C)c3)[nH]c2=O)CC1	3.08
CCc1nc(CC)n(CC(=O)N(C)Cc2ccc(F)cc2)n1	5.25
CC(C)C(C)NC(=O)Nc1cccc(OCC#N)c1 (stereo unspecified)	-1.13
COc1cc(C)ccc1OCC(=O)NS(=O)(=O)c1cccnc1	4.03
COc1cc(C)ccc1OCCC(=O)N1CCCC(n2cncn2)C1 (stereo unspecified)	-2.69

SMILES	cytotoxicity at 10 µM [%]
CCc1nc2n(n1)CC(NCc1ccccc1OCC(=O)NC)CC2 (stereo unspecified)	4.57
Cc1c(CS(C)(=O)=O)cccc1NC(=O)CC1CCCC1	-6.72
COCCN1CCC(CNC(=O)c2c[nH]c(=O)c(Cl)c2)CC1	9.05
COc1cc(C(C)=O)ccc1OCC(=O)N(Cc1ccsc1)C1CC1	1.88
CC(C)NC(=O)CCNC(=O)Nc1cnn(-c2ccccc2F)c1	1.21
CN(Cc1nccn1CC(F)(F)F)C(=O)c1cccc(N(C)C)c1	3.92
CC(C)N(C)CC(=O)NCC(Cc1ccc(F)cc1)C(N)=O (stereo unspecified)	13.6
Cc1cc(NC(=O)C2CCCN(C(=O)NCC(C)C)C2)ccn1 (stereo unspecified)	-10.5
Cc1ccc(NS(C)(=O)=O)c(C(=O)NCCC(=O)NC(C)C)c1	-0.141
CC(C)c1nc2c(n1C)CCN(CCc1ccccn1)C2	-2.01
CC(C)(C)CC(=O)NS(=O)(=O)c1ccc(F)cc1C(F)(F)F	-4.3
Cc1cnn(CCC(=O)Nc2ccc(F)cc2OCC2CC2)c1	-4.11
O=C(Nc1ccccc1)c1ccc(NCc2ccncc2)nn1	-3.17
CN(C)c1ccc(NC(=O)N2CCCCCC2c2ccncc2)cn1 (stereo unspecified)	0.462
Cn1ncc2c1C(COCC1CC1)CN(S(=O)(=O)C1CC1)C2 (stereo unspecified)	-74.3
Cn1cnnc1CN1CCC2(CCCN(C3CCCC3)C2=O)C1 (stereo unspecified)	-133
COc1ccc(N2CCN(C(=O)Cn3nccc3C)CC2(C)C)cc1	6.68
CC(C)c1nc(CN(C)C(=O)C(O)c2ccc(Cl)cc2)cs1 (stereo unspecified)	-150
CC1(C)CNC(=O)c2nc(C3CCCN(C(=O)C4CC4)C3)[nH]c2C1 (stereo unspecified)	3.74
Cc1ncsc1CN1CCC2(CC1)CC(=O)N(Cc1ccc(Cl)cc1)C2	6.83
COCc1nc(N2CC[C@H](N(C)C)C2)c2cnn(C)c2n1	-6.67

SMILES	cytotoxicity at 10 µM [%]
O=C(CSc1ccncc1)NC1CC(=O)N(CCc2ccccc2)C1 (stereo unspecified)	0.318
CCCc1nnc(N2CCN(c3ccccc3Cl)CC2)o1	0.426
O=C(c1cc(COc2ccc3c(c2)OCO3)[nH]n1)N1CCCO1	-1.59
CCCN1CCCC2(CCN(Cc3noc(C4CCCC4)n3)C2)C1=O (stereo unspecified)	0.603
CN(C)CCNC(=O)c1cc2n(n1)CCN(C(=O)CC(C)(C)C)C2	-1.85
CCOc1ccccc1C(=O)N1CCCC(c2nccn2CCOC)C1 (stereo unspecified)	1.1
OC1(CN2CCCC2)COCCN(c2cc(C(F)(F)F)ccn2)C1 (stereo unspecified)	-5.34
CCOc1ccc(-c2nc(C(=O)NCC3CCOC3)cs2)cc1 (stereo unspecified)	-4.33
Cc1nn(C)c(C)c1C1COCCN1C(=O)c1ccc(Cl)o1 (stereo unspecified)	2.01
CCNC(=O)N(C)C(c1ccccc1)c1ccccn1 (stereo unspecified)	1.52
Cc1nc(C(=O)N2CCOC(c3nc(C(C)C)n[nH]3)C2)c[nH]1 (stereo unspecified)	-1.58
c1ccc(Cc2nnc(CN3CCCC(Cn4cncn4)C3)o2)cc1 (stereo unspecified)	-4.51
Cc1cc(C)n(C2CCCN(C(=O)Cc3cn4ccsc4n3)C2)n1 (stereo unspecified)	-6.07
Cc1cnc(C(=O)NC(CN2CCCC2=O)c2ccccc2)cn1 (stereo unspecified)	-8.8
O=C(Nc1ccncc1)C1=NN(c2ccccc2)C(=O)CN1	2.76
Cc1csc(N2CCN(C(=O)CCn3cccn3)CC2)n1	-9.41
Cc1nn(C)c(N2CCOCC2)c1CN[C@@H]1c2ccccc2C[C@@H]1O	-12.2
CCc1n[nH]c(C2CN(C(=O)c3cc(C(N)=O)cs3)CCO2)n1 (stereo unspecified)	-17.5
CC(=O)NC1CCCN(C(=O)Nc2cccnc2-n2cccn2)C1 (stereo unspecified)	-15.3
CCn1ccnc1CN1CCCN(C(=O)COC2CCCCC2)CC1	-11.7
CC(=O)Nc1nc(C(=O)NCc2ccc(OC(C)C)nc2)cs1	-2.45

SMILES	cytotoxicity at 10 µM [%]
COc1ccc(C)cc1C(=O)N1CCCC(n2cncn2)C1 (stereo unspecified)	-13.3
Cc1cnn(CC2CCCN2C(=O)c2cn(C)c3ccccc23)c1 (stereo unspecified)	-2.12
CCc1ccsc1C(=O)N1CCCN(Cc2cscn2)CC1	-4.77
CS(=O)(=O)NC1CCCN(C(=O)c2cccnc2)C1 (stereo unspecified)	-3.75
Cc1nc(C2CCCN2Cc2nnc(Cc3ccccc3)o2)no1 (stereo unspecified)	-5
Cc1noc(CCCC(=O)NC(C)c2cccnc2)n1 (stereo unspecified)	-12.5
O=C(c1ccc(-n2cccn2)nc1)N1CCC(Nc2cccnn2)CC1	-1.08
O=C1N(Cc2cccc(Cl)c2)CCC12CCCNC2 (stereo unspecified)	-16.5
Cc1ccc(O[C@@H]2C[C@H]3CN(Cc4nccn4C)CCN3C2)cc1	3.39
c1cncc(COCc2nnc3n2CCN(CC2CC2)C3)c1	-3.03
O=C([C@H]1C[C@@H]2CCN(C3CCOCC3)C[C@@H]2O1)N1CCOCC1	-2.56
Cc1oncc1C(=O)N1CCC2(CC1)CC(N1CCOCC1)C2	-2.69
O=C(NCc1ccco1)[C@H]1C[C@H]2OCC[C@H]2N(C(=O)c2ccncc2)C1	-5.34
CN1CCN(Cc2cccnc2)C2(CCN(Cc3ccccn3)C2)C1=O (stereo unspecified)	-3.66
O=C(c1ncccn1)N1C[C@H]2CCC[C@@]2(COCc2ccncc2)C1	-3.08
COc1cccc(C=CCCN2CCC(C(=O)N3CCCC3)CC2)c1	7.09
CC(C)=CCN1C(=O)[C@@H]2CC[C@H]1CN(C(=O)CCc1nnc(Cl)[nH]1)C2	2.96
O=C(NCC1(COc2cnccn2)C[C@@H](O)[C@@H](O)C1)C1CCCC1 (stereo partly specified)	-1.81
